# E coli WT inh: growth inhibitors of wild type E. coli, primary screen, strain BW25113 wild type, absorbance readout | E. coli BW25113 growth inhibition, OD600 | inhibition, % at 10 µM | hit rate 0.05% among 20,000 | AID 552, 2006; in the data active = inhibition above about 40%;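 also: bacteria exposed to compound for 20 hours at 37 °C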
#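 assay system = bacterial strain in a whole-cell growth screen | quantity = inoculum from a 1:1000 dilution of a 1.5 h subculture | buffer or medium = LB broth with 50 µg/mL kanamycin | compound dosing = one dose, 10 µM final | schedule = compound exposure of 20 h at 37 °C | technique = absorbance at 615 nm as a measure of bacterial growth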
# An asterisk follows results filed as active. The entries come from a sample that favours hits as a whole.
SMILES,E coli WT inh
COc1ccc(S(=O)(=O)N2CCCCC2)cc1C(C)C,2
COc1c(S(=O)(=O)n2nc(C)cc2C)ccc(Cl)c1Cl,6
Cc1nc(CSc2nnc3scc(-c4ccc(Cl)cc4)n23)cs1,8
CCn1cc(C(=O)O)c(=O)c2cc(F)c(N3CCNCC3)nc21,75*
CS(=O)(=O)N(CC(=O)NCc1ccc2c(c1)OCO2)Cc1ccc(Cl)cc1,-17
CSc1nsc(SCc2ccc(F)cc2)n1,-15
O=C(CN1C(=O)c2ccccc2S1(=O)=O)Nc1cccnc1,-19
CCS(=O)(=O)C(=C1NCCO1)S(=O)(=O)CC,-12
C=CCn1c2ccccc2c2nnc(SCc3ccc4nonc4c3)nc21,-14
O=C(COc1cc(Cl)c(Cl)cc1Cl)Nn1cnnc1,-18
COc1cc(CSc2nnnn2-c2ccc(C)cc2)cc(OC)c1OC,5
COc1ccccc1CNC(=O)N[C@@H](Cc1ccccc1)C(=O)O,5
O=C(O)CCC(=O)OCC1CCCO1 (configuration not stated),-19
CCC(=O)c1cc(F)c(N2CCN(C(=O)Cc3ccccc3)CC2)cc1C,-17
Cc1[nH]nc2c1C(CCc1ccccc1)C(C#N)=C(N)O2 (configuration not stated),8
COCCn1c(CN2CCN(c3ccccc3F)CC2)nc2c1c(=O)n(C)c(=O)n2C,10
CCOc1ccc(C(=O)CN2CCN(S(=O)(=O)c3ccc(OC)cc3)CC2)cc1,4
Cc1cccc(-c2c3c(=O)n(C)c(=O)n(C)c3c3nnc4ccccc4n23)c1,-13
Cc1cc2ncn(CCOc3ccccc3C#N)c2cc1C,-21
CCCCC12CN3CC(C)(CN(C1)C31C(=O)N(C)c3ccc(C)cc31)C2=O (configuration not stated),-9
CCOc1ccc(C(C)(C)C)cc1S(=O)(=O)N1CC(C)OC(C)C1 (configuration not stated),-23
COc1ccc(NC(=O)C(C)Oc2ccc(/C(C)=N\O)cc2)cc1 (configuration not stated),-6
CC(C)NC(=O)c1ccccc1NC(=O)CN(c1ccc2c(c1)OCO2)S(C)(=O)=O,2
C=CCn1c(COc2ccc(Cl)cc2)nnc1SCC(=O)N1CC(=O)Nc2ccccc21,-2
CC(=O)N1CCc2cc(S(=O)(=O)NCCC3=CCCCC3)ccc21,0
SMILES,E coli WT inh
CCn1cc(C(=O)O)c(=O)c2cnc(N3CCNCC3)nc21,45*
Cc1cc(C)c2c(n1)nn1c(N3CCN(c4ccccc4C)CC3)cc(C)nc21,0
Cc1cc(C)n(C(=O)c2ccc(C)c(S(=O)(=O)N3CCCC3)c2)n1,-17
Cc1ccc(NC(=O)COC(=O)c2ccn(C)n2)cc1,-5
O=C(Nc1ccc(CN2CCOCC2)cc1)c1cc2ccccc2oc1=O,-3
COc1ccc(C2CNC(=O)C2)cc1OC1CCCC1 (configuration not stated),-1
CCn1cc(C(=O)O)c(=O)c2cc(F)c(N3CCN(C(=O)Nc4ccccc4)CC3)cc21,63*
COC(=O)c1ccc(CSc2ncnc3c2nnn3-c2ccc(OC)cc2)o1,-2
CCc1nnc(NC(=O)CSc2ncc(-c3ccccc3)n2CC)s1,-19
Cc1nnc(SCc2ccccc2F)n1NCc1cccs1,-3
Cc1cc(NC(=O)C23CCC(C)(c4nc5cc(Cl)c(Cl)cc5nc42)C3(C)C)no1 (configuration not stated),6
O=C1CC(N2CCN(C3CCc4ccccc4C3)CC2)C(=O)N1c1ccccc1 (configuration not stated),0
CC1CN(c2ccccc2)C(=O)CS1 (configuration not stated),-11
CCN(CC)S(=O)(=O)c1ccc(NC2CCCc3ccccc32)nc1 (configuration not stated),-2
CCOc1cc(C(=O)NC(C)c2ccncc2)cc(OCC)c1OCC (configuration not stated),-13
CC(OC(=O)c1cc(=O)[nH]c2ccccc12)c1ccccc1 (configuration not stated),0
O=C1NC(Cc2c[nH]c3ccccc23)C(=O)N1CCOc1ccccc1 (configuration not stated),3
COc1ccccc1C1CC(c2ccc(C)cc2)Nc2ncnn21 (configuration not stated),0
CC1(C)NC(=O)N(CNc2cc(Cl)ccc2Cl)C1=O,4
C=CCOc1c(Cl)cc(C2NC(=O)NC(C)=C2C(=O)OC)cc1Cl (configuration not stated),-18
CCN1CCN(c2cc3c(cc2F)c(=O)c(C(=O)O)cn3C2CC2)CC1,72*
Cc1ccc(-n2c(-c3ccncc3)nnc2-c2cccs2)cc1,0
C=CCn1c(SCC(=O)c2cc(C)n(C(C)COC)c2C)nc2sc(C)c(C)c2c1=O (configuration not stated),-3
CC(C)CCNC(=O)Cn1c(NCCC(C)C)nc2c1c(=O)n(C)c(=O)n2C,3
CCC(=O)Nc1ccc(S(=O)(=O)Nc2cccc(C)c2)cc1OC,1
SMILES,E coli WT inh
O=C(O)CCC(=O)NC1CCCCC1NC(=O)CCC(=O)O (configuration not stated),4
C[C@H](CS)C(=O)N1CCC[C@H]1C(=O)O,7
COC(=O)C1CCN(C(=O)C2CCCCC2)CC1,-11
COC(=O)c1ccccc1NC(=O)C12CCC(C)(C(=O)O1)C2(C)C (configuration not stated),-3
Cc1csc(OCc2ccc(C#N)cc2)n1,-1
O=C(OCc1cccs1)c1ccccc1NS(=O)(=O)c1ccc2c(c1)OCCO2,5
O=C(c1c(F)c(F)c(F)c(F)c1F)N1CCc2ccccc21,-9
CCOc1ccccc1N(C(=O)Cn1nnnc1-c1ccc(C)o1)C(CC)C(=O)NC(C)(C)C (configuration not stated),-4
CN(C)CCCC1(c2ccc(F)cc2)OCc2cc(C#N)ccc21 (configuration not stated),0
C=CCOc1cccc(C2/C(=C(/O)c3ccccc3)C(=O)C(=O)N2CCCN2CCOCC2)c1 (configuration not stated),-18
COC(=O)c1cc(OC)c(OC)cc1NC(=O)c1cc(C)on1,-18
O=C(Nc1ccc(N2CCN(Cc3ccccc3)CC2)cc1)c1ncn[nH]1,-11
CCSc1nnc(NC(=O)C2CCCN(S(=O)(=O)c3cnc[nH]3)C2)s1 (configuration not stated),-3
O=C(Cn1c(CN2CCCCC2)nc2ccccc2c1=O)NCc1ccco1,-22
Cc1ccc(N2CC(C(=O)NCC3CCCO3)CC2=O)cc1Cl (configuration not stated),12
COc1ccc(N(CC(=O)N2CCCCC2)S(=O)(=O)c2ccccc2)c(OC)c1,3
CCOc1ccc(-n2cc(C(=O)Nc3cccc(C)n3)c3cc(OC)c(OC)cc3c2=O)cc1,0
CCOc1nc(-c2ccccc2)ccc1-c1noc(-c2ccc(OC)c(OC)c2)n1,2
CC(CC(=O)NCc1ccccc1)C1CCCO1 (configuration not stated),2
CC(=O)c1cccc(NC(=O)NC(C)c2ccncc2)c1 (configuration not stated),0

# Compound activity from PubChem BioAssay.
